Data reported in ChEMBL document CHEMBL1275282, “Synthesis, characterization, oxidative degradation, antibacterial activity and acetylcholinesterase/butyrylcholinesterase inhibitory effects of some new phosphorus(V) hydrazides” (Eur J Med Chem, 2010).

Experiments:
Cholinesterase = Cholinesterase (Homo sapiens, UniProt P06276); assay: Inhibition of human BChE by Ellman method
In short: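 BChE activity was run as in the Ellman AChE format: thiocholine released from butyrylthiocholine was read with DTNB. Lyophilised enzyme was diluted in 100 mM phosphate buffer, pH 8. IC50 was taken from a plot of VI/V0 against log[I].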

Escherichia coli [1] = assay: Antibacterial activity against Escherichia coli at 5 mg/ml after 20-24 hrs by filter paper disc method.; assay type: functional; conditions: read-out: DIZ
In short: (§1)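 Filter paper disc diffusion on nutrient agar, with nutrient-agar cultures as inocula. 6.5 mm paper discs were saturated with test solutions at 5 or 10 mg ml-1, with chloramphenicol at the same levels as reference. Plates were incubated at 37 ± 1 °C for 20–24 h. The growth-inhibition zone diameter was measured, and three diameters were averaged per sample.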

Acetylcholinesterase = Acetylcholinesterase (Homo sapiens, UniProt P22303); assay: Inhibition of human AChE by Ellman method
Pseudomonas aeruginosa [2] = assay: Antibacterial activity against Pseudomonas aeruginosa at 5 mg/ml after 20-24 hrs by filter paper disc method.; assay type: functional; conditions: read-out: DIZ; in short: as §1
Bacillus subtilis [3] = assay: Antibacterial activity against Bacillus subtilis at 10 mg/ml after 20-24 hrs by filter paper disc method; assay type: functional; conditions: read-out: DIZ; in short: as §1
Pseudomonas aeruginosa [4] = assay: Antibacterial activity against Pseudomonas aeruginosa at 10 mg/ml after 20-24 hrs by filter paper disc method.; assay type: functional; conditions: read-out: DIZ; in short: as §1
Staphylococcus aureus [5] = assay: Antibacterial activity against Staphylococcus aureus at 10 mg/ml after 20-24 hrs by filter paper disc method; assay type: functional; conditions: read-out: DIZ; in short: as §1
Escherichia coli [6] = assay: Antibacterial activity against Escherichia coli at 10 mg/ml after 20-24 hrs by filter paper disc method; assay type: functional; conditions: read-out: DIZ; in short: as §1
[7] = Lipophilicity, log P of the compound; assay type: physicochemical; conditions: octanol/water
Bacillus subtilis [8] = assay: Antibacterial activity against Bacillus subtilis at 5 mg/ml after 20-24 hrs by filter paper disc method; assay type: functional; conditions: read-out: DIZ; in short: as §1
Bacillus cereus [9] = assay: Antibacterial activity against Bacillus cereus at 5 mg/ml after 20-24 hrs by filter paper disc method; assay type: functional; conditions: read-out: DIZ; in short: as §1
Bacillus cereus [10] = assay: Antibacterial activity against Bacillus cereus at 10 mg/ml after 20-24 hrs by filter paper disc method; assay type: functional; conditions: read-out: DIZ; in short: as §1
Klebsiella pneumoniae [11] = assay: Antibacterial activity against Klebsiella pneumoniae at 5 mg/ml after 20-24 hrs by filter paper disc method; assay type: functional; conditions: read-out: DIZ; in short: as §1
Staphylococcus aureus [12] = assay: Antibacterial activity against Staphylococcus aureus at 5 mg/ml after 20-24 hrs by filter paper disc method; assay type: functional; conditions: read-out: DIZ; in short: as §1
Klebsiella pneumoniae [13] = assay: Antibacterial activity against Klebsiella pneumoniae at 10 mg/ml after 20-24 hrs by filter paper disc method; assay type: functional; conditions: read-out: DIZ; in short: as §1

Sequence of Acetylcholinesterase (P22303 whole entry): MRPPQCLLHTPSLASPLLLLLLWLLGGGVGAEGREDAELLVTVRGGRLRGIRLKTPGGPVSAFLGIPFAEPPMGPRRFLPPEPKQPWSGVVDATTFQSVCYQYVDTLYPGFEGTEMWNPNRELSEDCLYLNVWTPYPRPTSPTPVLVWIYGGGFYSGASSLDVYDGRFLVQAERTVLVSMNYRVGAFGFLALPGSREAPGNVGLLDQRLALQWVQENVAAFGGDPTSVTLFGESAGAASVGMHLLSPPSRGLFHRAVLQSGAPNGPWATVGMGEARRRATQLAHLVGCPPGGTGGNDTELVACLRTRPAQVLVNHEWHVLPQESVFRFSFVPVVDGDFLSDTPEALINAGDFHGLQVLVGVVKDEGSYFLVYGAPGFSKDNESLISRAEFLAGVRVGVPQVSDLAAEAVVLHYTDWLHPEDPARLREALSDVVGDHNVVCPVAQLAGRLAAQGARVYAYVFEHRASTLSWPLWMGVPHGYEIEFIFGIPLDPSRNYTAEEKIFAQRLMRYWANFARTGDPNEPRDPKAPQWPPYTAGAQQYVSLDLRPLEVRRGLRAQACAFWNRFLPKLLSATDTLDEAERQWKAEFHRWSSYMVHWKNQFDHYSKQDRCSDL
Sequence of Cholinesterase (P06276 whole entry): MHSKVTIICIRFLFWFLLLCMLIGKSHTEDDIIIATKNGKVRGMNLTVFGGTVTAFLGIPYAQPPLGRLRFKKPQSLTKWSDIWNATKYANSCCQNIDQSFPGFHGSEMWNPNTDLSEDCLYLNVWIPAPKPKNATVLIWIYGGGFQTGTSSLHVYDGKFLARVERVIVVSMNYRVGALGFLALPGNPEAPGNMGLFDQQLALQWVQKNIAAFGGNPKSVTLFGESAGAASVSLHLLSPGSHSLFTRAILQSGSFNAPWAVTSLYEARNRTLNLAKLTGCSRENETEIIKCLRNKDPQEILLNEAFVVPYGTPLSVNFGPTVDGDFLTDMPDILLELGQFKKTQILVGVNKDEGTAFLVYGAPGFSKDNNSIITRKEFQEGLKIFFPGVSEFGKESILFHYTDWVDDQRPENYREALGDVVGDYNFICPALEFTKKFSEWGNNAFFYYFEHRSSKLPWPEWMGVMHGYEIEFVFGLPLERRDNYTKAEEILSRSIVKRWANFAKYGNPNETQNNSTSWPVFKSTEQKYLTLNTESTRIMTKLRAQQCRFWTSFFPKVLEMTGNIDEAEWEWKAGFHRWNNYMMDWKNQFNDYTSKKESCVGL

SMILES: O=P(O)(NN1CCCCC1)Oc1ccccc1
- IC50 (Cholinesterase): 1580 µM
- zone of inhibition at 5000 µg/mL (Escherichia coli [1]): 7 mm
- IC50 (Acetylcholinesterase): 5490 µM
- zone of inhibition at 5000 µg/mL (Pseudomonas aeruginosa [2]): 5 mm
- zone of inhibition at 10000 µg/mL (Bacillus subtilis [3]): 15 mm
- zone of inhibition at 10000 µg/mL (Pseudomonas aeruginosa [4]): 10 mm
- zone of inhibition at 10000 µg/mL (Staphylococcus aureus [5]): 8 mm
- zone of inhibition at 10000 µg/mL (Escherichia coli [6]): 11 mm
- logP [7]: 1.29
- zone of inhibition at 5000 µg/mL (Bacillus subtilis [8]): 7 mm

SMILES: O=P(NN1CCOCC1)(NN1CCOCC1)Oc1ccccc1Cl
- zone of inhibition at 5000 µg/mL (Escherichia coli [1]): 7 mm
- zone of inhibition at 5000 µg/mL (Bacillus cereus [9]): 7 mm
- zone of inhibition at 10000 µg/mL (Bacillus cereus [10]): 10 mm
- zone of inhibition at 10000 µg/mL (Escherichia coli [6]): 10 mm

SMILES: Cc1ccc(OP(=O)(NN2CCOCC2)NN2CCOCC2)cc1
- zone of inhibition at 5000 µg/mL (Escherichia coli [1]): 6 mm
- zone of inhibition at 5000 µg/mL (Klebsiella pneumoniae [11]): 7 mm
- zone of inhibition at 10000 µg/mL (Bacillus subtilis [3]): 18 mm
- zone of inhibition at 10000 µg/mL (Staphylococcus aureus [5]): 13 mm
- zone of inhibition at 5000 µg/mL (Staphylococcus aureus [12]): 10 mm
- zone of inhibition at 10000 µg/mL (Klebsiella pneumoniae [13]): 14 mm
- zone of inhibition at 10000 µg/mL (Escherichia coli [6]): 11 mm
- zone of inhibition at 5000 µg/mL (Bacillus subtilis [8]): 8 mm

SMILES: O=P(NN1CCCCC1)(NN1CCCCC1)Oc1ccccc1
- zone of inhibition at 5000 µg/mL (Escherichia coli [1]): 7 mm
- zone of inhibition at 5000 µg/mL (Klebsiella pneumoniae [11]): 5 mm
- zone of inhibition at 10000 µg/mL (Bacillus subtilis [3]): 13 mm
- zone of inhibition at 5000 µg/mL (Bacillus cereus [9]): 5 mm
- zone of inhibition at 10000 µg/mL (Staphylococcus aureus [5]): 17 mm
- zone of inhibition at 10000 µg/mL (Bacillus cereus [10]): 14 mm
- zone of inhibition at 5000 µg/mL (Staphylococcus aureus [12]): 11 mm
- zone of inhibition at 10000 µg/mL (Klebsiella pneumoniae [13]): 15 mm
- zone of inhibition at 10000 µg/mL (Escherichia coli [6]): 15 mm
- zone of inhibition at 5000 µg/mL (Bacillus subtilis [8]): 6 mm

SMILES: O=C(NP(=O)(NN1CCOCC1)NN1CCOCC1)c1ccccc1
- IC50 (Cholinesterase): 2140 µM
- zone of inhibition at 5000 µg/mL (Escherichia coli [1]): 6 mm
- IC50 (Acetylcholinesterase): 18600 µM
- zone of inhibition at 10000 µg/mL (Bacillus subtilis [3]): 13 mm
- zone of inhibition at 10000 µg/mL (Staphylococcus aureus [5]): 8 mm
- zone of inhibition at 10000 µg/mL (Escherichia coli [6]): 11 mm
- logP [7]: -0.78
- zone of inhibition at 5000 µg/mL (Bacillus subtilis [8]): 7 mm

SMILES: O=C(NP(=O)(NN1CCOCC1)NN1CCOCC1)c1ccc(Cl)cc1
- zone of inhibition at 5000 µg/mL (Escherichia coli [1]): 6 mm
- zone of inhibition at 10000 µg/mL (Bacillus subtilis [3]): 12 mm
- zone of inhibition at 10000 µg/mL (Bacillus cereus [10]): 8 mm
- zone of inhibition at 10000 µg/mL (Escherichia coli [6]): 13 mm
- zone of inhibition at 5000 µg/mL (Bacillus subtilis [8]): 5 mm

SMILES: COc1ccc(C(=O)NP(=O)(NN2CCOCC2)NN2CCOCC2)cc1
- zone of inhibition at 10000 µg/mL (Bacillus subtilis [3]): 13 mm
- zone of inhibition at 10000 µg/mL (Bacillus cereus [10]): 7 mm
- zone of inhibition at 10000 µg/mL (Escherichia coli [6]): 7 mm
- zone of inhibition at 5000 µg/mL (Bacillus subtilis [8]): 7 mm

SMILES: O=C(NP(=O)(NN1CCCCC1)NN1CCCCC1)c1ccccc1
- IC50 (Cholinesterase): 430 µM
- IC50 (Acetylcholinesterase): 1950 µM
- zone of inhibition at 10000 µg/mL (Bacillus subtilis [3]): 19 mm
- zone of inhibition at 10000 µg/mL (Staphylococcus aureus [5]): 7 mm
- logP [7]: 1.35
- zone of inhibition at 5000 µg/mL (Bacillus subtilis [8]): 9 mm

SMILES: O=P(NN1CCOCC1)(NN1CCOCC1)c1ccccc1
- IC50 (Cholinesterase): 2450 µM
- logP [7]: -1.12

SMILES: O=P(NN1CCOCC1)(NN1CCOCC1)Oc1ccccc1
- IC50 (Cholinesterase): 1620 µM
- IC50 (Acetylcholinesterase): 9550 µM
- logP [7]: -0.54

SMILES: O=C(N[C@H](CO)[C@H](O)c1ccc([N+](=O)[O-])cc1)C(Cl)Cl [CHLORAMPHENICOL]
- zone of inhibition at 5000 µg/mL (Escherichia coli [1]): 13 mm
- zone of inhibition at 5000 µg/mL (Klebsiella pneumoniae [11]): 11 mm
- zone of inhibition at 10000 µg/mL (Bacillus subtilis [3]): 17 mm
- zone of inhibition at 10000 µg/mL (Pseudomonas aeruginosa [4]): 7 mm
- zone of inhibition at 5000 µg/mL (Bacillus cereus [9]): 12 mm
- zone of inhibition at 10000 µg/mL (Staphylococcus aureus [5]): 22 mm
- zone of inhibition at 10000 µg/mL (Bacillus cereus [10]): 15 mm
- zone of inhibition at 5000 µg/mL (Staphylococcus aureus [12]): 17 mm
- zone of inhibition at 10000 µg/mL (Klebsiella pneumoniae [13]): 15 mm
- zone of inhibition at 10000 µg/mL (Escherichia coli [6]): 17 mm
- zone of inhibition at 5000 µg/mL (Bacillus subtilis [8]): 14 mm
